# Calls of active or inactive are those of the source. The calls are words filed in the database; no cut-off is given here.
# Experiments:
# [1] = molecular target: T1, Voltage-dependent T-type calcium channel subunit alpha-1H (Homo sapiens, UniProt O95180); test: Inhibition of Cav3.2 alpha1H (unknown origin) expressed in HEK293 cells assessed as reduction in KCl-induced depolarization mediated intracellular Ca2+ level at 10 uM by fluo3/AM based high throughput screening assay relative to control; assay type: cell-based
# T1 sequence (O95180 whole entry): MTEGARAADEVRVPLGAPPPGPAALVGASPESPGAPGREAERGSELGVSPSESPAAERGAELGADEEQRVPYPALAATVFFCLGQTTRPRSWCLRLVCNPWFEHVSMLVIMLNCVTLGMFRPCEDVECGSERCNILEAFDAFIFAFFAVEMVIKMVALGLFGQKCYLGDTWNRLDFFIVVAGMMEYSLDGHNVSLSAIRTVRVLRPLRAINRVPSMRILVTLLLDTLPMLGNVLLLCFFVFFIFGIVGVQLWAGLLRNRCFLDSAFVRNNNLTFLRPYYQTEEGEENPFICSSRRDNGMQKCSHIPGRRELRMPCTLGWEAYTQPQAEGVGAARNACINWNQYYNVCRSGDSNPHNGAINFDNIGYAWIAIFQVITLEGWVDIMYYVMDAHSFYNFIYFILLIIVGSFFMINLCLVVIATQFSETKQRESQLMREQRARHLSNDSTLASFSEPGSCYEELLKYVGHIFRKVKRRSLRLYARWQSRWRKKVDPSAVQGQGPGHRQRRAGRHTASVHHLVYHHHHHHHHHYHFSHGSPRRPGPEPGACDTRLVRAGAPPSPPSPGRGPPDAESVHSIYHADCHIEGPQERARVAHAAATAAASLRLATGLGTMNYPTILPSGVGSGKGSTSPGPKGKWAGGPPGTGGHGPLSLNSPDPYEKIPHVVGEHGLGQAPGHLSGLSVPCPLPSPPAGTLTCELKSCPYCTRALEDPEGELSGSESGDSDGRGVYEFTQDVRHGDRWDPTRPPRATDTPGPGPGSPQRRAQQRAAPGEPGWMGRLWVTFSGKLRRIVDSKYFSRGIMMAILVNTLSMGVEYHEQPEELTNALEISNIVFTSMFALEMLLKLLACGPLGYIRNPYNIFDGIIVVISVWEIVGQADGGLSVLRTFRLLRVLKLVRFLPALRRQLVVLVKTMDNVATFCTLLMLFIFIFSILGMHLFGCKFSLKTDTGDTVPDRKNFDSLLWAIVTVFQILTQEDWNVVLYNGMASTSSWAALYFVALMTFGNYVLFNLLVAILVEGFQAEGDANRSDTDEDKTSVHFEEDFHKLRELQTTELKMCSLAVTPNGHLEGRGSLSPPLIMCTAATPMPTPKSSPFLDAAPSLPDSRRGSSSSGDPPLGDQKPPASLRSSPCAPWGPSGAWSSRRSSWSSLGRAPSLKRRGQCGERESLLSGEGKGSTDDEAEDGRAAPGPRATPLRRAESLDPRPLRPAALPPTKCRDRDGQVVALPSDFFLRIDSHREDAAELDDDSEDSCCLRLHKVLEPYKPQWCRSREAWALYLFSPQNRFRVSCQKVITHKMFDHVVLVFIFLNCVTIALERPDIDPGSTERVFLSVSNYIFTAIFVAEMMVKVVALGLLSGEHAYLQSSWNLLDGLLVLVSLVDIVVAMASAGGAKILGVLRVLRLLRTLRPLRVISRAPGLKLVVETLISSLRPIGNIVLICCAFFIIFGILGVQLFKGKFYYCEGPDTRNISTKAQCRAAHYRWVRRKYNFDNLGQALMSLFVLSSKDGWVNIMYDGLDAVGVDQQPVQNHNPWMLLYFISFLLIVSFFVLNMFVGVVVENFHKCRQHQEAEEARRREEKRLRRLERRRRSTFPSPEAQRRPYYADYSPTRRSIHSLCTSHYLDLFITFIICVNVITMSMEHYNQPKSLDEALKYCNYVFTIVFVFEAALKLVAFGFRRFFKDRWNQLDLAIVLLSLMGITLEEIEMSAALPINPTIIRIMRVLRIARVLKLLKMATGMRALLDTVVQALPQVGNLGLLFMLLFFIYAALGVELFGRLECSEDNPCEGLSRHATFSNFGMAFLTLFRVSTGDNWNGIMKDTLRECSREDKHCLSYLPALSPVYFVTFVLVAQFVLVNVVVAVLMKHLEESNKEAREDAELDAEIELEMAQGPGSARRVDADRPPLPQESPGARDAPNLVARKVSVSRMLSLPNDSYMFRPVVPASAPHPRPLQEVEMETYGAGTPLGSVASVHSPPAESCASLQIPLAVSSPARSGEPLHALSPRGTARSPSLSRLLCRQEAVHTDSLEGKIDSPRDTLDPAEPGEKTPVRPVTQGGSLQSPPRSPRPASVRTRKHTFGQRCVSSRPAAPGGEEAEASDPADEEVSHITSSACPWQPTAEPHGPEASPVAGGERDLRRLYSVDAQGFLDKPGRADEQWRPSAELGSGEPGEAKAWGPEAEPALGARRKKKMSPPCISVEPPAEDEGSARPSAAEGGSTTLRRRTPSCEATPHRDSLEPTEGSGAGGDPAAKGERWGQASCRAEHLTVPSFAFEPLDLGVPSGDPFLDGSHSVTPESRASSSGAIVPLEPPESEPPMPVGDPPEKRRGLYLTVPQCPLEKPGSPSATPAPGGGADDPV
# Method in brief: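 HEK293 cells stably expressing the T-type channel were kept under puromycin/geneticin selection with 10% FBS at 37 °C and 5% CO2. Cells were seeded at 4×10^4 per well and loaded with fluo3/AM plus 0.001% Pluronic F-127 in HEPES buffer (pH 7.4, 1.8 mM CaCl2) for 60 min at room temperature. The KCl depolarisation-evoked [Ca2+]i rise was read on FDSS6000.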
# [2] = molecular target: T1, Voltage-dependent T-type calcium channel subunit alpha-1H; test: Inhibition of Cav3.2 alpha1H (unknown origin) expressed in HEK293 cells by whole-cell patch clamp assay; assay type: cell-based
# Method in brief: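 Whole-cell patch clamp was done on T-type channel-expressing cells. Currents were evoked every 15 s by a 50-ms step from −100 mV to −30 mV. IC50 for peak current was obtained by fitting a dose-response curve and given ± SD.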
# [3] = Stability in human liver microsomes assessed as parent compound remaining at 1 uM after 30 mins in presence of NADPH by LC-MS/MS analysis; assay type: ADME, microsome; conditions: read-out: Stability
# Method in brief: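 Test compound at 1 μM was incubated with pooled human liver microsomes in potassium phosphate buffer with 1.2 mM NADPH at 37 °C for 30 min. The reaction was stopped with cold acetonitrile containing internal standard. Supernatant was analysed by LC-MS/MS for % remaining.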
# [4] = molecular target: CYP2D6 (Homo sapiens, UniProt P10635); test: Inhibition of recombinant human CYP2D6 expressed in baculosomes assessed as residual activity at 10 uM using vivid EOMCC/MOBFC as substrate after 15 mins in presence of NADPH by fluorescence assay relative to control; assay type: ADME; conditions: probe Vivid EOMCC/MOBFC, read-out: Activity
# CYP2D6, sequence (P10635 whole entry, canonical isoform): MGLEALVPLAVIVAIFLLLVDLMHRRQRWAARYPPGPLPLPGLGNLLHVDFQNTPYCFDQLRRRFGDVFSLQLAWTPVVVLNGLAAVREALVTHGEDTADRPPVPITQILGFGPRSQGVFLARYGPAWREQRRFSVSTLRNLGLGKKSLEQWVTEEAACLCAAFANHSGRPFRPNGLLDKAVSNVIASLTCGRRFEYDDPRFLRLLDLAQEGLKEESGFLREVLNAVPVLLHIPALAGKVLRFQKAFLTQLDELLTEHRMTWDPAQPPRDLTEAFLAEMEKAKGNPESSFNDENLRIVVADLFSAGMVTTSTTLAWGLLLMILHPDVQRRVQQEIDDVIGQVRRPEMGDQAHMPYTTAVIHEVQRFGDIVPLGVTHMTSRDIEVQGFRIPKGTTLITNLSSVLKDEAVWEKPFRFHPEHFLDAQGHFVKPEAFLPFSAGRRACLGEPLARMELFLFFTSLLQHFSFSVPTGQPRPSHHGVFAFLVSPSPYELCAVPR
# Method in brief: (§1)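 Test compounds at 10 μM were premixed with baculosome CYP plus a regeneration system. After 15 min at 37 °C, Vivid substrates and NADPH were added. Remaining enzyme activity was read by fluorescence and expressed as % of control, as mean ± SD of triplicates. Isoform-selective inhibitors served as positive controls.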
# [5] = molecular target: CYP2C9 (Homo sapiens, UniProt P11712); test: Inhibition of recombinant human CYP2C9 expressed in baculosomes assessed as residual activity at 10 uM using vivid BOMCC/BOMF/OOMR as substrate after 15 mins in presence of NADPH by fluorescence assay relative to control; assay type: ADME; conditions: probe Vivid BOMCC/BOMF/OOMR, read-out: Activity; method in brief: as §1
# CYP2C9, sequence (P11712 whole entry): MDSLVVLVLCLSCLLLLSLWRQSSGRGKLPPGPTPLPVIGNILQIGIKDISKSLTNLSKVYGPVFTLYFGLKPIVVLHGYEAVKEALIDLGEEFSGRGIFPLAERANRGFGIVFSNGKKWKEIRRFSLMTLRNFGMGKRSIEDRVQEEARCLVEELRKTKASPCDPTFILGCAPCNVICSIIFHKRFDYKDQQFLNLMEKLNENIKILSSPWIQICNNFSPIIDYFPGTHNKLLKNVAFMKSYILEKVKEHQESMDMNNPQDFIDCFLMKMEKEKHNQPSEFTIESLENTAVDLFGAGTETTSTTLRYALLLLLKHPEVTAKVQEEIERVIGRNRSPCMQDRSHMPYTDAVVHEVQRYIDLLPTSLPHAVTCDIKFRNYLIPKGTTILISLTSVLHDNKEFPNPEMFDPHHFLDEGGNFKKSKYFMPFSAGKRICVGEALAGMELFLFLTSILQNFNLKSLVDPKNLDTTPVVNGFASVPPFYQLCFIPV
# [6] = molecular target: CYP3A4 (Homo sapiens, UniProt P08684); test: Inhibition of recombinant human CYP3A4 expressed in baculosomes assessed as residual activity at 10 uM using vivid BOMCC/DBOMF/BOMR as substrate after 15 mins in presence of NADPH by fluorescence assay relative to control; assay type: ADME; conditions: probe Vivid BOMCC/DBOMF/BOMR, read-out: Activity; method in brief: as §1
# CYP3A4, sequence (P08684 whole entry): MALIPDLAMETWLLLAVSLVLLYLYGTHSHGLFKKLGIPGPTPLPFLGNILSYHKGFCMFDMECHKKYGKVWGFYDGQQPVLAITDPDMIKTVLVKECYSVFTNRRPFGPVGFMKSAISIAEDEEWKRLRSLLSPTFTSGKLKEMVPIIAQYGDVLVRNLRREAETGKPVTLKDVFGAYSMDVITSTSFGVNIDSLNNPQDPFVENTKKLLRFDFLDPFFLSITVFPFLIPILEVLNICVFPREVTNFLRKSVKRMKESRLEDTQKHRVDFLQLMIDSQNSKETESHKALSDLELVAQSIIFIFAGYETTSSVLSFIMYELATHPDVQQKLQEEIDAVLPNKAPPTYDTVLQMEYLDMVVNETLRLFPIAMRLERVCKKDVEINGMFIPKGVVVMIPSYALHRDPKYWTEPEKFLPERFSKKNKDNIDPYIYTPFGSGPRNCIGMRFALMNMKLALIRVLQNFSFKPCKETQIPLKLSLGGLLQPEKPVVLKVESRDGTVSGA
# [7] = molecular target: T2, CYP1A2 (Homo sapiens, UniProt P05177); test: Inhibition of recombinant human CYP1A2 expressed in baculosomes assessed as residual activity at 10 uM using vivid EOMCC as substrate after 15 mins in presence of NADPH by fluorescence assay relative to control; assay type: ADME; conditions: probe Vivid EOMCC, read-out: Activity; method in brief: as §1
# T2 sequence (P05177 whole entry): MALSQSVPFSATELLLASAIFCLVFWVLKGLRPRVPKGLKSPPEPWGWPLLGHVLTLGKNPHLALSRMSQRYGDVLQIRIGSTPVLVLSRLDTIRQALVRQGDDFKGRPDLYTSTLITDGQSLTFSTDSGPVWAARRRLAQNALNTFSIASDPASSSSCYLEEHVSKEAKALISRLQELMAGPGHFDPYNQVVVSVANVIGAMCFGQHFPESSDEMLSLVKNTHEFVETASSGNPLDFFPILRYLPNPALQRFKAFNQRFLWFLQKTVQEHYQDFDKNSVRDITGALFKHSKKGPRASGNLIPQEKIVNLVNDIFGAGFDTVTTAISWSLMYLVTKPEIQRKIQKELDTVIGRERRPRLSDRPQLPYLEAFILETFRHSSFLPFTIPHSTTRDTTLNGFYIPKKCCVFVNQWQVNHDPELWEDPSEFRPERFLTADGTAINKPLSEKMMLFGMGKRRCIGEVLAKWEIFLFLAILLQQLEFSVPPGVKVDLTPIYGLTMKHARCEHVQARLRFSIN
# [8] = AUC (0 to infinity) in rat at 10 mg/kg, iv; assay type: ADME, organism-based; set-up: dose 10 mg/kg, route intravenous, time infinity; conditions: in vivo
# Method in brief: (§2)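 Male rats dosed at 10 mg/kg, intravenously (n = 5) or orally (n = 4). Parameters taken from the plasma concentration-time curve and reported as mean ± SD. Brain-to-plasma ratio measured 2 h after dosing. Tmax given as median with range.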
# [9] = AUClast in rat at 10 mg/kg, iv; assay type: ADME, organism-based; set-up: dose 10 mg/kg, route intravenous, time 0 - last; conditions: in vivo; method in brief: as §2
# [10] = Terminal half-life in rat at 10 mg/kg, iv; assay type: ADME, organism-based; conditions: in vivo, read-out: beta t1/2; method in brief: as §2
# [11] = Clearance in rat at 10 mg/kg, iv; assay type: ADME, organism-based; conditions: in vivo; method in brief: as §2
# [12] = Mean residence time in rat at 10 mg/kg, iv; assay type: ADME, organism-based; conditions: in vivo; method in brief: as §2
# [13] = Ratio of drug level in brain to plasma in rat at 10 mg/kg, iv measured at 2 hrs post dose; assay type: ADME, organism-based; conditions: brain and plasma, read-out: BPR; method in brief: as §2
# [14] = Oral bioavailability in rat at 10 mg/kg; assay type: ADME, organism-based; conditions: in vivo; method in brief: as §2
# [15] = AUC (0 to infinity) in rat at 10 mg/kg, po; assay type: ADME, organism-based; set-up: dose 10 mg/kg, route oral, time infinity; conditions: in vivo; method in brief: as §2
# [16] = AUClast in rat at 10 mg/kg, po; assay type: ADME, organism-based; set-up: dose 10 mg/kg, route oral, time 0 - last; conditions: in vivo; method in brief: as §2
# [17] = Terminal half-life in rat at 10 mg/kg, po; assay type: ADME, organism-based; conditions: in vivo, read-out: beta t1/2; method in brief: as §2
# [18] = Cmax in rat at 10 mg/kg, po; assay type: ADME, organism-based; set-up: dose 10 mg/kg, route oral; conditions: in vivo; method in brief: as §2
# [19] = Tmax in rat at 10 mg/kg, po; assay type: ADME, organism-based; conditions: in vivo; method in brief: as §2
# [20] = Ratio of drug level in brain to plasma in rat at 10 mg/kg, po measured at 2 hrs post dose; assay type: ADME, organism-based; conditions: brain and plasma, read-out: BPR; method in brief: as §2
# [21] = test system: Rattus norvegicus; test: Anti-algetic activity in rat streptozotocin-induced neuropathic pain model assessed as reduction in mechanical allodynia at 100 mg/kg, po measured after 3 hrs; assay type: functional, organism-based
# Method in brief: (§3)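 STZ-diabetic rats were made by i.p. streptozotocin at 65 mg/kg. After 4 weeks, rats with confirmed neuropathic pain were selected by blood glucose and behavioural testing. A single oral dose of 100 mg/kg was given (n = 5–6). Mechanical allodynia was tested by von Frey, and heat hypersensitivity was also assessed, at 1, 3 and 5 h. Comparison was against pre-dose values by paired t-test.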
# [22] = test system: Rattus norvegicus; test: Anti-algetic activity in rat streptozotocin-induced neuropathic pain model assessed as reduction in heat hypersensitivity at 100 mg/kg, po measured after 3 hrs; assay type: functional, organism-based; method in brief: as §3
# [23] = test system: Rattus norvegicus; test: Anti-algetic activity in rat streptozotocin-induced neuropathic pain model assessed as reduction in mechanical allodynia at 50 mg/kg, po measured after 1 to 5 hrs; assay type: functional, organism-based
# Method in brief: (§4)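 Neuropathic pain was induced in rats by i.p. streptozotocin at 65 mg/kg and confirmed at 4 weeks by glucose and behaviour. Rats received a single oral 50 mg/kg dose, alone or together with gabapentin at 50 mg/kg (n = 6–7). Mechanical allodynia (von Frey) and heat hypersensitivity were tested at 1, 3 and 5 h. Paired t-test was used versus pre-dose.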
# [24] = test system: Rattus norvegicus; test: Anti-algetic activity in rat streptozotocin-induced neuropathic pain model assessed as reduction in heat hypersensitivity at 50 mg/kg, po measured after 1 to 5 hrs; assay type: functional, organism-based; method in brief: as §4
# [25] = test system: Rattus norvegicus; test: Anti-algetic activity in rat streptozotocin-induced neuropathic pain model assessed as reduction in heat hypersensitivity at 50 mg/kg, po measured after 3 hrs in presence of gabapentin; assay type: functional, organism-based; method in brief: as §4
# [26] = test system: Rattus norvegicus; test: Anti-algetic activity in rat streptozotocin-induced neuropathic pain model assessed as reduction in mechanical allodynia at 100 mg/kg, po measured after 1 to 5 hrs; assay type: functional, organism-based
# Method in brief: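 Rats made diabetic by intraperitoneal STZ (65 mg/kg); 4 weeks later, rats with established neuropathic pain chosen by blood glucose level and behavioural testing. Single oral 100 mg/kg dose given to groups of 5 or 6 rats. Mechanical allodynia measured with von Frey filaments at 1, 3 and 5 h; paired t-test against pre-administration values.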
# [27] = test system: Rattus norvegicus; test: Anti-algetic activity in rat streptozotocin-induced neuropathic pain model assessed as reduction in heat hypersensitivity at 100 mg/kg, po measured after 1 to 5 hrs; assay type: functional, organism-based
# Method in brief: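 Type 1 diabetes induced in rats by intraperitoneal STZ (65 mg/kg); after 4 weeks, neuropathic rats selected by blood glucose level and pain behaviour. Single oral dose of 100 mg/kg given to groups of 5 or 6 rats; heat hypersensitivity tested at 1, 3 and 5 h. Changes compared with pre-administration values by paired t-test.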
structure (smiles),measurement,setting,value
CC(C)c1cc(CN2Cc3ccccc3S2(=O)=O)nn1-c1ccccc1,inhibition,[1],75.5%
same,IC50,[2],2.52 µM
same,"remaining at 0.5 h, 1 µM",[3],4.69%
same,"activity at 0.25 h, 10 µM",[4],86.6%
same,"activity at 0.25 h, 10 µM",[5],14.2%
same,"activity at 0.25 h, 10 µM",[6],47.2%
CC(C)c1cc(CN2Cc3ccccc3S2(=O)=O)nn1-c1ccc(F)cc1,inhibition,[1],71.6%
same,IC50,[2],2.32 µM
same,"remaining at 0.5 h, 1 µM",[3],102%
same,"activity at 0.25 h, 10 µM",[7],110%
same,"activity at 0.25 h, 10 µM",[4],90.6%
same,"activity at 0.25 h, 10 µM",[5],103%
same,"activity at 0.25 h, 10 µM",[6],45.7%
same,AUC(0-inf),[8],2980 ng·h/mL
same,AUC(0-t),[9],2630 ng·h/mL
same,half-life,[10],2.94 h
same,clearance,[11],57.7 mL/min/kg
same,MRT,[12],1.7 h
same,Kp at 2 h,[13],1.28
same,bioavailability,[14],9.2%
same,AUC(0-inf),[15],274 ng·h/mL
same,AUC(0-t),[16],243 ng·h/mL
same,half-life,[17],1.96 h
same,Cmax,[18],100 ng/mL
same,Tmax,[19],2.5 h
same,Kp at 2 h,[20],0.13
same,Activity,[21],inactive
same,Activity,[22],inactive
same,Activity,[23],inactive
same,Activity,[24],inactive
same,Activity,[25],Active
CC(C)(C)n1nc(CN2Cc3ccccc3S2(=O)=O)cc1-c1ccc(N2CCCCC2)cc1,inhibition,[1],16.3%
Cc1c(CNS(=O)(=O)c2ccccc2)nn(-c2ccccc2)c1CC(C)C,inhibition,[1],72%
same,IC50,[2],4.3 µM
same,"remaining at 0.5 h, 1 µM",[3],0.26%
same,"activity at 0.25 h, 10 µM",[4],45.2%
same,"activity at 0.25 h, 10 µM",[5],45.2%
same,"activity at 0.25 h, 10 µM",[6],38.7%
CC(C)c1cc(CN2Cc3ccccc3S2(=O)=O)nn1-c1c(Cl)cccc1Cl,inhibition,[1],29.5%
CC(C)(C)n1nc(CN2Cc3ccccc3S2(=O)=O)cc1-c1ccc(F)cc1,inhibition,[1],23.1%
CC(C)(C)n1nc(CN2Cc3ccccc3S2(=O)=O)cc1-c1ccc(C2CCCCC2)cc1,inhibition,[1],9.86%
CC(C)Cc1cc(CN(C)S(=O)(=O)c2ccccc2)nn1-c1ccccc1,inhibition,[1],54.2%
same,"remaining at 0.5 h, 1 µM",[3],1.46%
CC(C)(C)n1nc(CN2Cc3ccccc3S2(=O)=O)cc1-c1ccccc1,inhibition,[1],18.7%
CC(C)n1nc(CN2Cc3ccccc3S2(=O)=O)cc1-c1ccc(F)cc1,inhibition,[1],16.5%
CC(C)n1nc(CN2Cc3ccccc3S2(=O)=O)cc1-c1ccccc1,inhibition,[1],22.1%
CC(C)(C)n1nc(CN2Cc3ccccc3S2(=O)=O)cc1-c1ccc(C(F)(F)F)cc1,inhibition,[1],20.8%
CC(C)c1cc(CN2Cc3ccccc3S2(=O)=O)nn1C(C)(C)C,inhibition,[1],68%
same,IC50,[2],3.69 µM
same,"remaining at 0.5 h, 1 µM",[3],103%
same,"activity at 0.25 h, 10 µM",[7],123%
same,"activity at 0.25 h, 10 µM",[4],78.8%
same,"activity at 0.25 h, 10 µM",[5],90.7%
same,"activity at 0.25 h, 10 µM",[6],52.1%
NCC1(CC(=O)O)CCCCC1,Activity,[26],inactive
same,Activity,[27],Active
CC(C)Cc1cc(CNS(=O)(=O)c2ccccc2)nn1-c1ccccc1,"remaining at 0.5 h, 1 µM",[3],13.9%
